Consider 24 molecules from ChEMBL document CHEMBL3865796, “Novel (2,6-difluorophenyl)(2-(phenylamino)pyrimidin-4-yl)methanones with restricted conformation as potent non-nucleoside reverse transcriptase inhibitors against HIV-1” (Eur J Med Chem, 2016).

Data set [1] in a line: Inhibition of wild type HIV-1 3B reverse transcriptase infected in human MT4 cells assessed as inhibition of viral replication after 5 days by cell titer glo based luciferase reporter gene assay. Particulars: Human immunodeficiency virus 1, 3B, MT4, 120 h.
Data set [2] is described as follows: Cytotoxicity against human MT4 cells assessed as decrease in cell viability after 5 days by cell titer glo based luciferase reporter gene assay. In kind it is toxicity. Summed up:
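Mock-infected MT-4 cells (pre-treated with RPMI) in complete RPMI (10% FBS, 1% P/S) received 1:3 serial DMSO dilutions of compound, further diluted 200-fold into medium, in a 384-well format. Incubated 5 days at 37 °C in a humidified incubator. Viability was read as CellTiter-Glo luminescence. CC50 is the concentration giving a 50% fall in signal, from a sigmoidal dose-response fit.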

Data set [3] can be described thus: Selectivity index, ratio of CC50 for human MT4 cells to EC50 for wild type HIV-1 3B reverse transcriptase infected in human MT4 cells. In kind it is toxicity, cell-based. Particulars: read-out: Ratio CC50/EC50.
Data set [4] can be described thus: Inhibition of wild type HIV-1 3B reverse transcriptase infected in human MT4 cells assessed as inhibition of virus-induced cytopathic effect after 5 days incubation by Cell Titer Glo luminescence assay. Particulars: Human immunodeficiency virus 1, 3B.

Structures are written as SMILES. Some results are limits rather than exact numbers.

Turning to `COc1cc(F)c(C(=O)c2nc(Nc3ccc(C#N)cc3)ncc2Br)c(F)c1`, in data set [1], the EC50 was determined as 0.069 µM. In addition, the half-maximal cytotoxic concentration (CC50) at 120 h in data set [2] was found to be 38.7 µM. Further, in data set [3], the selectivity ratio turned out to be 561.
Taken in the same sequence, the figures for `N#Cc1ccc(Nc2ccnc(C(O)c3ccc(C#N)cc3)n2)cc1` (stereo not given) were over 57 µM, over 57 µM and 1.
For the molecule `COc1ccc(C(=O)c2ccnc(Nc3ccc(C#N)cc3)n2)cc1`, the EC50 was 0.814 µM in data set [1] and 239 nM in data set [4]. Moreover, the CC50 at 120 h in data set [2] is over 57 µM. The selectivity ratio in data set [3] is over 70.
Turning to `N#Cc1ccc(C(=O)c2nccc(Cl)n2)cc1`, the EC50 in data set [1] is over 57 µM. Further, the half-maximal cytotoxic concentration (CC50) at 120 h in data set [2] stood at 16.5 µM. Further, the selectivity ratio in data set [3] was under 0.29.
For the molecule `N#Cc1ccc(Nc2nc(C(=O)c3ccc(C#N)cc3)ncc2Br)cc1`, in data set [1], the EC50 came out at 27.7 µM. The CC50 at 120 h in data set [2] is over 57 µM. The selectivity ratio in data set [3] is over 2.06.
The corresponding values for `COc1ccc(C(=O)c2ccnc(Cl)n2)cc1` are over 57 µM, 39.6 µM and under 0.69.
Taken in the same sequence, the figures for `O=C(c1ccnc(Cl)n1)c1c(F)cc(F)cc1F` were over 57 µM, 40.1 µM and under 0.7.
For `O=C1Nc2ccc(Cl)cc2[C@@](C#CC2CC2)(C(F)(F)F)O1` [EFAVIRENZ], the EC50 in data set [1] was 0.001 µM. Also, in data set [2], the CC50 at 120 h stood at 20.6 µM.
In the case of `Cc1cc(C#N)cc(C)c1Oc1nc(Nc2ccc(C#N)cc2)nc(N)c1Br` [ETRAVIRINE], the CC50 at 120 h in data set [2] was determined as 5.88 µM.
As for `N#Cc1ccc(Nc2ncc(Br)c(C(=O)c3ccc(C#N)cc3)n2)cc1`, in data set [1], the EC50 was determined as 7.4 µM. Moreover, the CC50 at 120 h in data set [2] is over 57 µM. Moreover, the selectivity ratio in data set [3] is over 7.7.
The corresponding values for `N#Cc1ccc(Nc2nccc(C(=O)c3ccc(C#N)cc3)n2)cc1` are 4.5 µM, over 57 µM and over 12.7.
Taken in the same sequence, the figures for `N#Cc1ccc(Nc2ncc(Br)c(C(=O)c3c(F)cc(O)cc3F)n2)cc1` were over 57 µM, over 57 µM and 1.
The corresponding values for `COc1ccc(C(=O)c2nc(Nc3ccc(C#N)cc3)ncc2Br)cc1` are over 57 µM, 2.45 µM and under 0.04.
On to `COc1cc(F)c(C(=O)c2ccnc(Nc3ccc(C#N)cc3)n2)c(F)c1`, for which the EC50 in data set [1] is 0.004 µM. Also, the CC50 at 120 h in data set [2] was over 57 µM. The selectivity ratio in data set [3] is over 14200.
Consider `COc1cc(F)c(C(=O)c2ccnc(Cl)n2)c(F)c1`, for which the EC50 in data set [1] was over 57 µM. In addition, the CC50 at 120 h in data set [2] is over 57 µM. Moreover, the selectivity ratio in data set [3] stood at 1.
In the case of `COc1cc(F)c(C(=O)c2nc(Nc3ccc(C#N)cc3Br)ncc2Br)c(F)c1`, in data set [1], the 50% effective concentration (EC50) worked out at 18.9 µM. Besides, in data set [2], the CC50 at 120 h is over 57 µM. Moreover, the selectivity ratio in data set [3] is over 3.02.
Taken in the same sequence, the figures for `N#Cc1ccc(Nc2nccc(C(O)c3ccc(C#N)cc3)n2)cc1` (stereo not given) were 3.7 µM, over 57 µM and over 15.4.
Taken in the same sequence, the figures for `N#Cc1ccc(Nc2nccc(C(=O)c3c(F)cc(F)cc3F)n2)cc1` were 0.034 µM, over 57 µM and over 1680.
The corresponding values for `N#Cc1ccc(Nc2nccc(C(=O)c3c(F)cc(C#N)cc3F)n2)cc1` are 0.051 µM, over 57 µM and over 1120.
For `N#Cc1cc(F)c(C(=O)c2ccnc(Cl)n2)c(F)c1`, the EC50 in data set [1] is over 57 µM. Moreover, the CC50 at 120 h in data set [2] came to 30.5 µM. The selectivity ratio in data set [3] was under 0.54.
With `N#Cc1ccc(C(=O)c2ccnc(Cl)n2)cc1`, the EC50 in data set [1] is over 57 µM. For the same molecule, in data set [2], the CC50 at 120 h was 31.9 µM. Besides, the selectivity ratio in data set [3] is under 0.56.
On to `O=C(c1ccnc(Cl)n1)c1c(F)cc(Br)cc1F`, for which the EC50 in data set [1] is over 57 µM. Moreover, in data set [2], the CC50 at 120 h is over 57 µM. Further, in data set [3], the selectivity ratio amounted to 1.
For `N#Cc1ccc(Nc2ccnc(C(=O)c3ccc(C#N)cc3)n2)cc1`, the half-maximal effective concentration (EC50) in data set [1] turned out to be 43 µM. Besides, in data set [2], the CC50 at 120 h is over 57 µM. In addition, the selectivity ratio in data set [3] is over 1.33.
Taken in the same sequence, the figures for `N#Cc1ccc(Nc2cc(F)c(C(=O)c3ccnc(Nc4ccc(C#N)cc4)n3)c(F)c2)cc1` were 0.31 µM, 51.9 µM and 167.
